Experimental findings from ChEMBL document CHEMBL1154674, “Synthesis and evaluation of three 18F-labeled aminophenylbenzothiazoles as amyloid imaging agents” (J Med Chem, 2009) are described below.

Type in all cases: ADME, organism-based, Macaca mulatta
Data set [1] can be described thus: Drug level in normal rhesus monkey frontal cortex assessed as standard uptake value at 152.9 MBq, iv after 42.5 mins by microPET. The conditions noted are these: in vivo. The essentials:
(§1)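 Single normal rhesus monkey; tracer given iv via the vena saphena, 1 day apart from the other tracer injections. Dynamic μPET ran 90 min (5×60 s, 5×120 s, 9×300 s, 3×600 s). Images were reconstructed by filtered back projection with a RAMP filter. Regional time-activity curves were expressed as SUV.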

A short description of data set [2]: Drug level in normal rhesus monkey pons assessed as standard uptake value at 152.9 MBq, iv after 1.5 mins by microPET. The conditions noted are these: in vivo, 0.025 h.
Data set [3] is described as follows: Drug level in normal rhesus monkey thalamus assessed as standard uptake value at 152.9 MBq, iv after 42.5 mins by microPET. Particulars: in vivo.
Data set [4] is described as follows: Drug level in normal rhesus monkey white matter assessed as standard uptake value at 152.9 MBq, iv after 3.5 mins by microPET. Particulars: in vivo.
A short description of data set [5]: Drug level in normal rhesus monkey cerebellum assessed as standard uptake value at 152.9 MBq, iv after 2.5 mins by microPET. The conditions noted are these: in vivo. The method in brief: (§2)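 One normal rhesus monkey received each tracer via the vena saphena, with 1 day between injections. Dynamic μPET ran 180 min for 18F tracers (5×60 s, 5×120 s, 9×300 s, 12×600 s) and 90 min for the 11C tracer (5×60 s, 5×120 s, 9×300 s, 3×600 s). Filtered back-projection reconstruction (RAMP filter) was used. Time-activity curves were drawn to give regional SUV.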

Data set [6] is described as follows: Drug level in normal rhesus monkey parietal cortex assessed as standard uptake value at 152.9 MBq, iv after 42.5 mins by microPET. The conditions noted are these: in vivo.
Data set [7] can be described thus: Drug level in normal rhesus monkey pons assessed as standard uptake value at 152.9 MBq, iv after 8 mins by microPET. Particulars: in vivo.
Data set [8] is described as follows: Drug level in normal rhesus monkey pons assessed as standard uptake value at 152.9 MBq, iv after 37.5 mins by microPET. Particulars: in vivo, 0.625 h.
The nature of data set [9]: Drug level in normal rhesus monkey cerebellum assessed as standard uptake value at 152.9 MBq, iv after 75 mins by microPET. The conditions noted are these: in vivo, 1.25 h. The essentials:
as §1

Data set [10] in a line: Drug level in normal rhesus monkey cerebellum assessed as standard uptake value at 109.4 MBq, iv after 4.5 mins by microPET. The conditions noted are these: in vivo, 0.075 h. The essentials:
(§3)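 Single normal rhesus monkey; each tracer given iv via the vena saphena, with 1 day between tracer injections. Dynamic μPET ran 180 min (5×60 s, 5×120 s, 9×300 s, 12×600 s). Images were reconstructed by filtered back projection with a RAMP filter. Regional time-activity curves were expressed as SUV.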

A short description of data set [11]: Drug level in normal rhesus monkey frontal cortex assessed as standard uptake value at 109.4 MBq, iv after 63 mins by microPET. The conditions noted are these: in vivo, 1.05 h.
Data set [12] can be described thus: Drug level in normal rhesus monkey parietal cortex assessed as standard uptake value at 109.4 MBq, iv after 63 mins by microPET. Particulars: in vivo, 1.05 h.
The nature of data set [13]: Drug level in normal rhesus monkey frontal cortex assessed as standard uptake value at 109.4 MBq, iv after 4.5 mins by microPET. Particulars: in vivo, 0.075 h. The essentials:
(§4)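 One normal rhesus monkey, each tracer given iv via the vena saphena (81.2, 96.3 or 109.4 MBq), with 1 day between tracer injections. Dynamic brain μPET over 180 min used frames of 5 × 60 s, 5 × 120 s, 9 × 300 s and 12 × 600 s. Images were reconstructed by filtered back projection with a RAMP filter. Regional time-activity curves were expressed as SUV.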

The nature of data set [14]: Drug level in normal rhesus monkey parietal cortex assessed as standard uptake value at 109.4 MBq, iv after 22.5 mins by microPET. The conditions noted are these: in vivo, 0.375 h.
Data set [15] can be described thus: Drug level in normal rhesus monkey white matter assessed as standard uptake value at 109.4 MBq, iv after 4.5 mins by microPET. The conditions noted are these: in vivo, 0.075 h.
Data set [16] is described as follows: Drug level in normal rhesus monkey cerebellum assessed as standard uptake value at 109.4 MBq, iv after 22.5 mins by microPET. The conditions noted are these: in vivo, 0.375 h. The essentials:
as §2

A short description of data set [17]: Drug level in normal rhesus monkey thalamus assessed as standard uptake value at 109.4 MBq, iv after 12.5 mins by microPET. Particulars: in vivo.
A short description of data set [18]: Drug level in normal rhesus monkey frontal cortex assessed as standard uptake value at 109.4 MBq, iv after 22.5 mins by microPET. The conditions noted are these: in vivo, 0.375 h. The method in brief: as §3
A short description of data set [19]: Drug level in normal rhesus monkey white matter assessed as standard uptake value at 96.3 MBq, iv after 27.5 mins by microPET. The conditions noted are these: in vivo.
A short description of data set [20]: Drug level in normal rhesus monkey thalamus assessed as standard uptake value at 96.3 MBq, iv after 32.5 mins by microPET. The conditions noted are these: in vivo.
A short description of data set [21]: Drug level in normal rhesus monkey pons assessed as standard uptake value at 96.3 MBq, iv after 105 mins by microPET. Particulars: in vivo, 1.75 h.
Data set [22] is described as follows: Drug level in normal rhesus monkey frontal cortex assessed as standard uptake value at 96.3 MBq, iv after 4.5 mins by microPET. The conditions noted are these: in vivo, 0.075 h.
Data set [23] is described as follows: Drug level in normal rhesus monkey frontal cortex assessed as standard uptake value at 96.3 MBq, iv after 10 mins by microPET. The conditions noted are these: in vivo.
Data set [24] can be described thus: Drug level in normal rhesus monkey parietal cortex assessed as standard uptake value at 96.3 MBq, iv after 155 mins by microPET. Particulars: in vivo.
Data set [25] in a line: Drug level in normal rhesus monkey white matter assessed as standard uptake value at 96.3 MBq, iv after 52.5 mins by microPET. Particulars: in vivo, 0.875 h.
Data set [26] in a line: Drug level in normal rhesus monkey parietal cortex assessed as standard uptake value at 96.3 MBq, iv after 6 mins by microPET. Particulars: in vivo, 0.1 h.
Data set [27] is described as follows: Drug level in normal rhesus monkey thalamus assessed as standard uptake value at 96.3 MBq, iv after 47.5 mins by microPET. The conditions noted are these: in vivo.
The nature of data set [28]: Drug level in normal rhesus monkey parietal cortex assessed as standard uptake value at 81.2 MBq, iv after 6 mins by microPET. The conditions noted are these: in vivo, 0.1 h.
The nature of data set [29]: Drug level in normal rhesus monkey cerebellum assessed as standard uptake value at 81.2 MBq, iv after 17.5 mins by microPET. The conditions noted are these: in vivo. The essentials:
as §4

Data set [30] is described as follows: Drug level in normal rhesus monkey thalamus assessed as standard uptake value at 81.2 MBq, iv after 37.5 mins by microPET. Particulars: in vivo, 0.625 h.
Data set [31] is described as follows: Drug level in normal rhesus monkey parietal cortex assessed as standard uptake value at 81.2 MBq, iv after 0.5 mins by microPET. The conditions noted are these: in vivo.
The nature of data set [32]: Drug level in normal rhesus monkey parietal cortex assessed as standard uptake value at 81.2 MBq, iv after 175 mins by microPET. The conditions noted are these: in vivo.
A short description of data set [33]: Drug level in normal rhesus monkey pons assessed as standard uptake value at 81.2 MBq, iv after 12 mins by microPET. The conditions noted are these: in vivo, 0.2 h.
Data set [34] can be described thus: Drug level in normal rhesus monkey white matter assessed as standard uptake value at 81.2 MBq, iv after 85 mins by microPET. The conditions noted are these: in vivo.
A short description of data set [35]: Drug level in normal rhesus monkey cerebellum assessed as standard uptake value at 81.2 MBq, iv after 175 mins by microPET. Particulars: in vivo. The method in brief: as §4
Data set [36] is described as follows: Drug level in normal rhesus monkey frontal cortex assessed as standard uptake value at 81.2 MBq, iv after 52.5 mins by microPET. Particulars: in vivo, 0.875 h.

Each structure is given as a SMILES string.

With `[11CH3]Nc1ccc(-c2nc3ccc(O)cc3s2)cc1` [PITTSBURGH COMPOUND B], the SUV is on record as 0.84 in data set [1]; 0.447 in data set [2]; 1.223 in data set [3]; 1.053 in [4]; 1.545 in [5]; 0.906 in data set [6]. For the same compound, the SUV in data set [7] worked out at 2.153; in data set [8] it was 1.229; in [9] it was 0.665.

Consider `Nc1ccc2nc(-c3ccc([18F])cc3)sc2c1`, for which the SUV in data set [10] turned out to be 6.13; in data set [11] it was 4.56; in [12] it was 4.18; in [13], 5.43; in data set [14], 4.93; in [15], 2.62. Besides, the SUV in [16] is 4.4; in data set [17], 5.39; in [18] it was 5.16.

For `CN(C)c1ccc2nc(-c3ccc([18F])cc3)sc2c1`, the SUV in data set [19] is reported as 1.39; in data set [20], 2.33; in data set [21], 1.72; in data set [22], 1.64; in data set [23], 2.13; in data set [24], 1.23. Further, the SUV in data set [25] was 1.4; in data set [26] it was 2.16; in [27], 2.25.

Consider `CNc1ccc2nc(-c3ccc([18F])cc3)sc2c1`, for which the SUV stood at 4.972 in data set [28]; 2.753 in [29]; 5.69 in [30]; 0.924 in [31]; 2.528 in data set [32]; 5.701 in data set [33]. Also, the SUV is recorded as 3.871 in [34], 1.384 in data set [35] and 5.321 in data set [36].
